Measured values as given in ChEMBL document CHEMBL1125186, “GABA-uptake inhibitors: construction of a general pharmacophore model and successful prediction of a new representative” (J Med Chem, 1991).

Columns and labels:
[1] = species on record: Rattus norvegicus; assay: Concentration required for 50% inhibition of GABA uptake in rat brain; format: functional
Summary of the method: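 Rat corpus striatum synaptosomes from a 0.32 M sucrose homogenate: 1000g spin, then 20000g pellet, both at 4 °C. Synaptosomes (1 mg protein) incubated 2 min at 37 °C in pH 7.4 Krebs-Ringer phosphate with 0.15 M NaCl, [3H]GABA (25–40 Ci/mmol) and test compound up to 10⁻⁴ M. Stopped by dilution with NaCl-free medium, centrifuged; pellet radioactivity counted. IC50 derived from the concentration range.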

[2] = Dissociation constant was measured by potentiometric titrations; format: physicochemical
Summary of the method: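 pKa determined by potentiometric titration; values are means of at least two determinations.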

[3] = I/U is the ratio of zwitterionic (I) to that of unionized […]; format: ADME
Summary of the method: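 Ratio of zwitterionic (I) to un-ionized (U) species calculated by the Wegscheider method.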

[4] = Partition coefficient (logP) (cyclohexane); format: physicochemical; conditions: cyclohexane/phosphate buffer pH 7.4
Summary of the method: (§1)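 Conventional shake-flask partitioning at room temperature, 1-octanol or cyclohexane against 0.15 M phosphate buffer pH 7.4. Compound in the aqueous phase quantified spectrophotometrically. Means of at least two determinations.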

[5] = Delta logPoct-cyc; format: ADME; conditions: octanol/water
Summary of the method: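 ΔP taken as log Poct minus log Pcyc. Both come from shake-flask partitioning at room temperature against 0.15 M phosphate buffer pH 7.4, with the aqueous phase read spectrophotometrically.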

[6] = Concentration required for 50% inhibition of GABA uptake in rat brain
[7] = Partition coefficient (logP); format: physicochemical; conditions: octanol/water; summary of the method: as §1
[8] = Dissociation constant was measured as pKa1 by potentiometric titrations

CN1CC(C(=O)O)=CCC1CCCCc1ccccc1 (configuration not stated)
IC50 [1]: > 100 µM

CCCC1CC=C(C(=O)OCC)CN1 (configuration not stated)
IC50 [1]: > 100 µM

CC1CC=C(C(=O)O)CN1 (configuration not stated)
IC50 [1]: 40 µM

CCOC(=O)C1=CCC(CC)NC1 (configuration not stated)
IC50 [1]: > 100 µM

O=C(O)C1=CCC(CCc2ccccc2)NC1 (configuration not stated)
IC50 [1]: 100 µM

CCCC1CC=C(C(=O)O)CN1 (configuration not stated)
IC50 [1]: > 100 µM

CCOC(=O)C1=CCC(CCC(c2ccccc2)c2ccccc2)NC1 (configuration not stated)
IC50 [1]: 37 µM

O=C(O)C1CCCN(CCC=C(c2ccccc2)c2ccccc2)C1 (configuration not stated)
pKa2 [2]: 9.23 | Ratio [3]: 6000 | logP [4]: -0.43 | delta logP [5]: 1.43 | pKa [6]: 3.57 | logP [7]: 0.99

O=C(O)C1=CCC(CCCCc2ccccc2)NC1 (configuration not stated)
IC50 [1]: > 100 µM

Cl.O=C(O)C1=CCC(CCC(c2ccccc2)c2ccccc2)NC1 (configuration not stated)
pKa2 [2]: 9.25 | Ratio [3]: 7000 | logP [4]: -2 | pKa [8]: 3.79 | delta logP [5]: 2.71 | logP [7]: 0.71 | IC50 [1]: 0.1 µM

CCC1CC=C(C(=O)O)CN1 (configuration not stated)
IC50 [1]: > 100 µM
